The text below walks through data of ChEMBL document CHEMBL1629684, “Effects of ravuconazole treatment on parasite load and immune response in dogs experimentally infected with Trypanosoma cruzi” (Antimicrob Agents Chemother, 2010).

The nature of data set [1]: Half life in mouse. Format: ADME, organism-based. Conditions: in vivo.
Data set [2] has as its system Trypanosoma cruzi. Put plainly: Antimicrobial activity against Trypanosoma cruzi Berenice-78 infected in mongrel dog assessed as suppression of microbial proliferation at 12 mg/kg, po BID started 12 to 22 days postinfection measured after 1 day. Format: functional, organism-based. Details: dose 12 mg/kg. The gist of the method:
(§1)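 Mongrel dogs, 4 months old, dewormed and vaccinated, were inoculated with 2.0 × 10^3 bloodstream trypomastigotes/kg. Oral b.i.d. (q12h) dosing began 12 to 22 days postinfection, once parasitemia appeared. Dosing ran 90 days at 12 mg/kg and 60 days at 7 mg/kg, with 5 dogs per group. Parasitemia was read by fresh-blood examination of marginal ear vein blood from day 10 of infection until parasites were undetectable.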

Data set [3] has as its system Canis familiaris. Put plainly: Immunostimulatory activity in mongrel dog infected with Trypanosoma cruzi Berenice-78 assessed as reduction in INFgamma production in right atrium at 12 mg/kg, po BID after 180 days by semiquantitative RT-PCR. Format: functional, organism-based. Details: dose 12 mg/kg. Conditions: Canis lupus familiaris, Cardiac atrium. The essentials: (§2)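 Dogs were euthanized 6 months after the end of treatment. RNA was extracted from the right atrium with acid guanidinium thiocyanate-phenol-chloroform. One microgram was DNase treated and reverse transcribed with oligo(dT) for 1 h at 42°C. IFN-γ or IL-10 cDNA was amplified with 1.5 mM MgCl2: 94°C 5 min, n cycles of 94/57/72°C, final extension 72°C 6 min. Expression was scored semiquantitatively against infected untreated and noninfected dogs.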

For data set [4], the system named is Trypanosoma cruzi. Put plainly: Antimicrobial activity against Trypanosoma cruzi Y infected in mongrel dog assessed as suppression of microbial proliferation at 7 mg/kg, po BID started 12 to 22 days postinfection measured after 1 day. Format: functional, organism-based. Details: dose 7 mg/kg. The essentials: as §1
Data set [5] concerns Trypanosoma cruzi. Nature of the data set: Antimicrobial activity against Trypanosoma cruzi Berenice-78 infected in mongrel dog assessed as parasite level in blood of dog at 12 mg/kg, po BID started 12 to 22 days postinfection measured after 6 months by PCR analysis. Format: functional. The essentials: (§3)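 Blood PCR for T. cruzi on treated dogs (n = 5 per group) at 1 and 6 months posttreatment. Each reaction took 2 μl blood DNA template in Tris-HCl pH 9.0, 75 mM KCl, 3.5 mM MgCl2 and 0.2 mM dNTPs. Cycling was 95°C 5 min, then 2 cycles annealing at 30°C, 33 cycles at 40°C, and 72°C 5 min. Products were run on 6% polyacrylamide and silver stained. Reported as rate of positive animals.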

In data set [6] the test system is Canis familiaris. Nature of the data set: Immunostimulatory activity in mongrel dog infected with Trypanosoma cruzi Berenice-78 assessed as reduction in IL10 production in right atrium at 7 mg/kg, po BID after 180 days by semiquantitative RT-PCR. Format: functional, organism-based. Further details: dose 7 mg/kg. The conditions noted are these: Canis lupus familiaris, Cardiac atrium. The essentials: as §2

Data set [7] deals with Canis familiaris. Put plainly: Immunostimulatory activity in mongrel dog infected with Trypanosoma cruzi Berenice-78 assessed as production of antibody IgG2 at 7 mg/kg, po BID for 90 days measured up to 30 days by ELISA. Conditions: Canis lupus familiaris. Details: dose 7 mg/kg. Format: functional, organism-based. The essentials: (§4)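 Serum was taken before inoculation and then monthly until 6 months posttreatment, and stored at −80°C. ELISA plates were coated with alkaline extract of Y-strain parasites grown to exponential phase in LIT medium. Bound total IgG or IgG2 was detected with peroxidase-labeled anti-dog conjugates and read at 490 nm. Cutoff was the mean absorbance of 10 uninfected dogs plus 2 SD.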
In general terms: ELISA stands for enzyme-linked immunosorbent assay.

The test system of data set [8] is Trypanosoma cruzi. Put plainly: Antitrypanosomal activity against Trypanosoma cruzi Berenice-78 infected in mongrel dog assessed as reduction in parasite-induced intrafascicular collagen deposition in right atrium at 7 mg/kg, po BID after 180 days […]. Format: functional, organism-based. Further details: dose 7 mg/kg. The conditions noted are these: Cardiac atrium.

Data set [9] concerns Canis familiaris. Nature of the data set: Immunostimulatory activity in mongrel dog infected with Trypanosoma cruzi Y assessed as production of antibody IgG2 at 12 mg/kg, po BID for 90 days measured up to 30 days by ELISA. Further details: dose 12 mg/kg. Conditions: Canis lupus familiaris. Format: functional, organism-based. The essentials:
as §4

The test system of data set [10] is Trypanosoma cruzi. Put plainly: Antimicrobial activity against Trypanosoma cruzi Berenice-78 infected in mongrel dog assessed as parasite level in blood of dog at 12 mg/kg, po BID started 12 to 22 days postinfection measured after 30 days by PCR analysis. Format: functional. The gist of the method: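 Mongrel dogs (4 months old, five per group) were inoculated with 2.0 × 10^3 Berenice-78 bloodstream trypomastigotes/kg and dosed orally at 12 mg/kg q12h for 90 days, beginning 12–22 days postinfection once parasitemia appeared. Blood was sampled 1 month after treatment. PCR used 2 μl blood DNA, 35 cycles with annealing at 30°C then 40°C, and polyacrylamide gel with silver staining.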

For data set [11], the system named is Canis familiaris. Put plainly: Toxicity in mongrel dog infected with Trypanosoma cruzi Y assessed as weight loss at 12 mg/kg, po BID for 90 days started 12 to 22 days postinfection measured after 1 day. Format: organism-based, Canis lupus familiaris. Further details: dose 12 mg/kg, route oral. Conditions: in vivo, 24 h. The gist of the method:
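Body weight gain, in kg, was recorded for infected dogs 1 day and 6 months after the end of oral b.i.d. treatment. Treated animals were compared with infected untreated and noninfected control groups.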

The test system of data set [12] is Trypanosoma cruzi. Nature of the data set: Antimicrobial activity against Trypanosoma cruzi Y infected in mongrel dog assessed as parasite level in blood of dog at 12 mg/kg, po BID started 12 to 22 days postinfection measured after 30 days by PCR analysis. Format: functional. The gist of the method: as §3
The subject of data set [13] is Canis familiaris. Nature of the data set: Immunostimulatory activity in mongrel dog infected with Trypanosoma cruzi Y assessed as production of antibody IgG2 at 7 mg/kg, po BID for 90 days measured up to 30 days by ELISA. Format: functional, organism-based. Further details: dose 7 mg/kg. The conditions noted are these: Canis lupus familiaris. The essentials:
as §4

The subject of data set [14] is Trypanosoma cruzi. Nature of the data set: Antimicrobial activity against Trypanosoma cruzi Y infected in mongrel dog assessed as parasite level in blood of dog at 7 mg/kg, po BID started 12 to 22 days postinfection measured after 30 days by PCR analysis. Format: functional. The essentials:
as §3

SMILES strings stand for the structures. The source made the active and inactive calls.

The molecule `C[C@@H](c1nc(-c2ccc(C#N)cc2)cs1)[C@](O)(Cn1cncn1)c1ccc(F)cc1F` [RAVUCONAZOLE] had a half-life in data set [1] of 270 min. Moreover, the Activity result with Trypanosoma cruzi [2] was “Non-toxic”; in the data set with Trypanosoma cruzi [4], “Non-toxic”; with Trypanosoma cruzi [5], 80%; in the data set on Trypanosoma cruzi [10], 100%; in the data set with Canis familiaris [11] it was “Non-toxic”; with Trypanosoma cruzi [12] it was 80%. The Activity in the data set on Trypanosoma cruzi [14] was 40%. In addition, the outcome with Canis familiaris [3], in the data set on Canis familiaris [6], with Canis familiaris [7], with Trypanosoma cruzi [8], in the data set on Canis familiaris [9] and in the data set with Canis familiaris [13] was Active.

What is called half-life is the time in which the quantity being followed falls by half. Higher therefore signals slow decline.
